Active and inactive are the calls of the source. The rule behind the calls is not given here.
Key:
HeLa = assay: Antiproliferative activity against human HeLa cells after 48 hrs by resazurin reduction assay; assay type: functional, cell-based
Method in brief: (§1)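 Cells seeded at 8,000/well; adherent lines trypsinized and given 24 h at 37 °C in 5% CO2 before drug, media replaced with drug dilutions or vehicle. Drug exposure 48 h, then 0.1% resazurin added for 4-24 h. Fluorescence 530/590 nm, expressed as % of untreated, and IC50 from log(inhibitor) vs response fit. Mean ± SEM, ≥3 independent experiments, ≥3 wells each.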

HepG2 = assay: Antiproliferative activity against human HepG2 cells after 48 hrs by resazurin reduction assay; assay type: functional, cell-based; conditions: HepG2, 48 h; method in brief: as §1
T47D = assay: Antiproliferative activity against human T47D cells after 48 hrs by resazurin reduction assay; assay type: functional, cell-based; method in brief: as §1
HL-60 = assay: Antiproliferative activity against human HL60 cells after 48 hrs by resazurin reduction assay; assay type: functional, cell-based; conditions: HL-60, 48 h; method in brief: as §1
HuT78 = assay: Antiproliferative activity against human HUT78 cells after 48 hrs by resazurin reduction assay; assay type: functional, cell-based; conditions: HuT78, 48 h; method in brief: as §1
Jurkat [1] = assay: Antiproliferative activity against human Jurkat T cells after 48 hrs by resazurin reduction assay; assay type: functional, cell-based; method in brief: as §1
Jurkat [2] = assay: Antiproliferative activity against human Jurkat T cells in hypoxic condition after 48 hrs by resazurin reduction assay; assay type: functional, cell-based
Method in brief: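 Jurkat cells held in a chamber purged 15 min with 95% N2/5% CO2, sealed, and incubated 1 h at 37 °C. Drug was diluted in N2/CO2-sparged PBS and added, then the chamber was purged again for 15 min and kept sealed at 37 °C for the assay. Resazurin readout was 530/590 nm, with IC50 from log(inhibitor) vs response fit.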

[3] = Stability of the compound in methanol assessed as retention time by HPLC analysis; assay type: physicochemical
[4] = Stability of the compound in DMEM media assessed as compound remaining at 250 uM after 49 hrs by HPLC analysis; assay type: physicochemical; conditions: read-out: Stability
Method in brief: (§2)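 Stock in DMSO added to DMEM with 10% FBS and pen/strep to 250 µM final, then filtered. Injected every 15 min onto a phenyl column with detection at 254 and 480 nm. Mobile phase was acetonitrile (A) and pH 7.2 Tris (B) at 1.0 mL/min, 15 min gradient from 30% A to 70% A.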

[5] = Stability of the compound in DMEM media assessed as compound remaining at 250 uM after 7 hrs by HPLC analysis; assay type: physicochemical; conditions: read-out: Stability; method in brief: as §2
[6] = Stability of the compound in DMEM media assessed as compound remaining at 250 uM after 5 hrs by HPLC analysis; assay type: physicochemical; conditions: read-out: Stability; method in brief: as §2
[7] = Stability of the compound in DMEM media assessed as compound remaining at 250 uM after 2 hrs by HPLC analysis; assay type: physicochemical; conditions: read-out: Stability; method in brief: as §2
Jurkat [8] = assay: Induction of DNA modifying activity in human Jurkat cells assessed as increase in H2O2-induced DNA strand break at 10 uM under aerobic condition by alkaline comet assay in presence of H2O2; assay type: cell-based
Method in brief: (§3)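 Jurkat cells at 1 x 10^5/mL were exposed to drug or PBS for 1 h at 37 °C in 5% CO2 (hypoxic arm in an N2/CO2 chamber). They then received 100 µM H2O2 in PBS for 20 min at 4 °C. Cells were embedded in agarose and lysed overnight, unwound at pH >13 for 20 min, electrophoresed at 20 V for 30 min at 4 °C, and stained with SYBR Green. Tail extent moment (tail length x tail DNA) was measured from ≥50 cells over two experiments.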

Jurkat [9] = assay: Induction of DNA modifying activity in human Jurkat cells assessed as tail extent moments at 10 uM under aerobic condition by alkaline comet assay in presence of 100 uM H2O2; method in brief: as §3
Jurkat [10] = assay: Induction of DNA modifying activity in human Jurkat cells assessed as tail extent moments at 10 uM under hypoxic condition by alkaline comet assay in presence of 100 uM H2O2; method in brief: as §3
Jurkat [11] = assay: Induction of DNA modifying activity in human Jurkat cells assessed as increase in amount of crosslink DNA at 10 uM for 1 hr under aerobic condition by Hoechst-33342 staining based fluorescence assay
Method in brief: (§4)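 Jurkat cells (~5-6 x 10^6) were exposed to drug or PBS for 1 h (aerobic, or in a sealed 95% N2/5% CO2 chamber) before DNA isolation. DNA (3,750 ng) was mixed with Hoechst 33342 in 0.5x TE, ex/em 360/460 nm, read before and after 5 min at 96-98 °C, 5 min ice, and 5 min room temperature. Crosslinked fraction was taken against a dye-only control and converted to crosslinks/fragment = -ln(1-X). Two isolations, each in triplicate.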

Jurkat [12] = assay: Induction of DNA modifying activity in human Jurkat cells assessed as increase in amount of crosslink DNA at 10 uM for 1 hr under hypoxic condition by Hoechst-33342 staining based fluorescence assay; method in brief: as §4
Jurkat [13] = assay: Induction of DNA modifying activity in human Jurkat cells assessed as increase in DNA-protein crosslink at 100 uM under aerobic condition by K-SDS assay (reference value: 4.5. +/- 1.5%); assay type: cell-based
Method in brief: (§5)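 Jurkat cells (2 x 10^5) treated 1.5 h at 37 °C in complete RPMI-1640, aerobic or in sealed 95% N2/5% CO2 chamber. Lysed in 2% SDS/Tris pH 7.5; KCl precipitation, three 65 °C wash rounds, proteinase K 55 °C 3 h. Protein-linked and free DNA quantified by SYBR Green against standard; %DPC = linked/(linked+free) x100. Mean ± SEM, three experiments (n=9).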

Jurkat [14] = assay: Induction of DNA modifying activity in human Jurkat cells assessed as DNA-protein crosslink at 100 uM under hypoxic condition by K-SDS assay; assay type: cell-based; method in brief: as §5
[15] = Stability of the compound in DMEM media assessed as compound remaining at 213 uM after 2 hrs by HPLC analysis; assay type: physicochemical; conditions: read-out: Stability
[16] = Stability of the compound in DMEM media assessed as compound remaining at 213 uM after 1.5 hrs by HPLC analysis; assay type: physicochemical; conditions: read-out: Stability
[17] = Stability of the compound in DMEM media assessed as compound remaining at 213 uM after 1 hr by HPLC analysis; assay type: physicochemical; conditions: read-out: Stability
[18] = Stability of the compound in DMEM media assessed as compound remaining at 213 uM after 0.5 hrs by HPLC analysis; assay type: physicochemical; conditions: read-out: Stability

| SMILES | IC50 (HeLa) [nM] | IC50 (HepG2) [nM] | IC50 (T47D) [nM] | IC50 (HL-60) [nM] | IC50 (HuT78) [nM] | IC50 (Jurkat [1]) [nM] | IC50 (Jurkat [2]) [nM] | Activity (Jurkat [8]) | Activity (Jurkat [9]) | Activity (Jurkat [10]) | Activity (Jurkat [11]) | Activity (Jurkat [12]) | Activity (Jurkat [13]) [%] | Activity (Jurkat [14]) | also measured |
| --- | --- | --- | --- | --- | --- | --- | --- | --- | --- | --- | --- | --- | --- | --- | --- |
| CC1=CC(=O)c2c(COC(N)=O)c3n(c2C1=O)C[C@H]1[C@@H]3N1C (some centres undefined) | 525 | 342 | 225 | 30 | 24 | 8 | 4 | Active | 0.26 | 0.32 | 0.55 | 0.51 | 17 | 41.9% | Retention_time [3]: 3.6 min; remaining at 49 h, 250 µM [4]: 18%; remaining at 7 h, 250 µM [5]: 72%; remaining at 5 h, 250 µM [6]: 78%; remaining at 2 h, 250 µM [7]: 89% |
| CO[C@@]12[C@H](COC(N)=O)C3=C(C(=O)C(C)=C(N)C3=O)N1C[C@@H]1N[C@@H]12 [MITOMYCIN] | 1870 | 2940 | 17000 | 410 | 66 | 578 | 303 |  | 96 | 87 | Active | Active | 7.8 | inactive |  |
| CN1[C@@H]2c3c(COC(N)=O)c4c(n3C[C@@H]21)C(=O)C=CC4=O (some centres undefined) | 6210 | 7870 | 9290 | 2030 | 131 | 4160 | 3960 | Active | 0.49 | 3.6 | Active |  | 17 | inactive | remaining at 2 h, 213 µM [15]: 8%; remaining at 1.5 h, 213 µM [16]: 14%; remaining at 1 h, 213 µM [17]: 25%; remaining at 0.5 h, 213 µM [18]: 50% |
